Results taken from ChEMBL document CHEMBL1122482, “Optical resolution, absolute configuration, and activity of the enantiomers of proxyphylline” (J Med Chem, 1983).

Legend:
[1] = molecular target: cGMP-dependent 3',5'-cyclic phosphodiesterase (Homo sapiens, UniProt O00408); assay: Inhibition of human lung low-affinity cGMP phosphodiesterases (10-50 uM/L)
Method in brief: (§1)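 Enzyme source was lung cytosol from homogenized unaffected tissue of a patient undergoing total pulmectomy for pulmonary carcinoma. Phosphodiesterase activity was measured essentially by the Thompson and Appleman method. Substrates were cAMP or cGMP at 0.5–2 μmol/L for the high-affinity form and 10–50 μmol/L for the low-affinity form. Inhibitor was added at 0.25–1.0 mmol/L. K_I came from Dixon plots of initial rates.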

[2] = Inhibition of human lung high-affinity cAMP phosphodiesterases (0.5-2 uM/L); method in brief: as §1
[3] = molecular target: cGMP-specific 3',5'-cyclic phosphodiesterase (Homo sapiens, UniProt O76074); assay: Inhibition of human lung high-affinity cGMP phosphodiesterases (0.5-2 uM/L); method in brief: as §1

cGMP-dependent 3',5'-cyclic phosphodiesterase, sequence (O00408 whole entry): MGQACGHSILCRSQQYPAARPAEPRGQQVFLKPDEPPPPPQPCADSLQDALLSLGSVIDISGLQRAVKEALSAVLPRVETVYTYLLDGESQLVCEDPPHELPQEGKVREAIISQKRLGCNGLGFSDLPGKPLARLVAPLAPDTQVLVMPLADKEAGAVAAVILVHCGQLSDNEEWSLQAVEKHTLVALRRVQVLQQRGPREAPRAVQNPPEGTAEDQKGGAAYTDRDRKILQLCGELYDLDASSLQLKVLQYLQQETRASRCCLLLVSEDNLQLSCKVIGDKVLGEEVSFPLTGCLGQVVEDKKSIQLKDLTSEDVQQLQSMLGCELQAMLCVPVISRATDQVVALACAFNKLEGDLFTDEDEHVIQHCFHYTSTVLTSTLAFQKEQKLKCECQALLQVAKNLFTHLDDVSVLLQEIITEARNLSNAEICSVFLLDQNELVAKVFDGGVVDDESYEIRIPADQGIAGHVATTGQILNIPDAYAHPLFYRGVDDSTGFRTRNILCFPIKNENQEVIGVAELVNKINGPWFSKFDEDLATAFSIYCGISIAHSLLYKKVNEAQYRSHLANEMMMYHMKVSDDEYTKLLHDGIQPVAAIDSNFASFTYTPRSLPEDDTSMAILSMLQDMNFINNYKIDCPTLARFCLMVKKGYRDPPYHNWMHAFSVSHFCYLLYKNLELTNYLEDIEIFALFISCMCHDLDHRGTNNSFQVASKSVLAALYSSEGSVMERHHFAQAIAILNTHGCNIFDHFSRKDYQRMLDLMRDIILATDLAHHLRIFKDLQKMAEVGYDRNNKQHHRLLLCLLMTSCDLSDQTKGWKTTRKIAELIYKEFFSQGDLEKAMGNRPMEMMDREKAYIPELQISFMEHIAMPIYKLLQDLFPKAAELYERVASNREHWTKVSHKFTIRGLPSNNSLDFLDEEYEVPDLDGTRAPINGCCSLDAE

Ki [1]	Ki [2]	Ki [3]	SMILES
600 µM	500 µM	600 µM	C[C@@H](O)Cn1cnc2c1c(=O)n(C)c(=O)n2C [(R)-PROXYPHYLLINE]
700 µM	400 µM	600 µM	C[C@H](O)Cn1cnc2c1c(=O)n(C)c(=O)n2C [(S)-PROXYPHYLLINE]
600 µM	500 µM	600 µM	CC(O)Cn1cnc2c1c(=O)n(C)c(=O)n2C (centres undefined) [PROXYPHYLLINE]
